Results on 19 compounds are retold here after ChEMBL document CHEMBL1135620, “Cyclosporins: structure-activity relationships for the inhibition of the human FPR1 formylpeptide receptor” (J Med Chem, 2002).

Molecules are shown by their SMILES.

As usually defined, the IC50 is the concentration that inhibits the measured activity by half. Read a low IC50 as greater potency. As usually defined, the IC20 is the concentration at which the effect reaches the 20% level. Higher therefore signals a need for much substance.

In the first assay the target is T1, fMet-Leu-Phe receptor (Homo sapiens, UniProt P21462).
T1 sequence (P21462 whole entry): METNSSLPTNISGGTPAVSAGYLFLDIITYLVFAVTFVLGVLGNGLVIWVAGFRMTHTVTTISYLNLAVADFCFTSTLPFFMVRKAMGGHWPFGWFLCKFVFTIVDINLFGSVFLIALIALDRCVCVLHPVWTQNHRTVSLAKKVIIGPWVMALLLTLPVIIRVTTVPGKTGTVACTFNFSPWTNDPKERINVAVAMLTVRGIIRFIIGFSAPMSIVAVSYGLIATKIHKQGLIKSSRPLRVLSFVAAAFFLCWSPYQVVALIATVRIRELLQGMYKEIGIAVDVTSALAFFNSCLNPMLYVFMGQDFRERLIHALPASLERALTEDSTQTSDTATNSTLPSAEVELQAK
In words: Inhibitory activity against human formylpeptide receptor (FPR) of human leukemia HL-60 cells. It counts as cell-based. The procedure, abridged:
(§1)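 HL-60 cells differentiated 48 h with 0.2 mM dibutyryl cAMP, washed, then treated with 5 μM cytochalasin B (5–10 min, 37 °C). Stimulated 10 min with 30 nM f-MLF. N-acetyl-β-D-glucosaminidase release read at 410 nm on p-nitrophenyl substrate after spontaneous-release subtraction. Duplicate wells; IC20/IC50 as mean ± SD of independent experiments.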
Regarding `CC/C=C/C[C@@H](C)[C@@H](O)[C@H]1C(=O)N[C@@H](C(C)C)C(=O)N(C)CC(=O)N(C)[C@@H](CC(C)C)C(=O)N[C@@H](C(C)C)C(=O)N(C)[C@@H](CC(C)C)C(=O)N[C@@H](C)C(=O)N[C@H](C)C(=O)N(C)[C@@H](CC(C)C)C(=O)N(C)[C@@H](CC(C)C)C(=O)N(C)[C@@H](C(C)C)C(=O)N1C`, the IC50 is greater than 10 µM. Take `CCCCCC[C@H]1C(=O)N[C@@H](CC)C(=O)N(C)CC(=O)N(C)[C@@H](CC(C)C)C(=O)N[C@@H](C(C)C)C(=O)N(C)[C@@H](CC(C)C)C(=O)N[C@@H](C)C(=O)N[C@H](C)C(=O)N(C)[C@@H](CC(C)C)C(=O)N(C)[C@@H](CC(C)C)C(=O)N(C)[C@@H](C(C)C)C(=O)N1C`: the IC50 is greater than 10 µM.

For the compound `C/C=C/C[C@@H](C)[C@@H](O)[C@H]1C(=O)N[C@@H]([C@@H](C)O)C(=O)N(C)CC(=O)N(C)[C@@H](CC(C)C)C(=O)N[C@@H](C(C)C)C(=O)N(C)[C@@H](CC(C)C)C(=O)N[C@@H](C)C(=O)N[C@H](C)C(=O)N(C)[C@@H](CC(C)C)C(=O)N[C@@H](CC(C)C)C(=O)N(C)[C@@H](C(C)C)C(=O)N1C`, the IC50 was greater than 3 µM.

Take `CC/C=C/C[C@@H](C)[C@@H](O)[C@H]1C(=O)N[C@@H](CC)C(=O)N(C)CC(=O)N(C)[C@@H](CC(C)C)C(=O)N[C@@H](C(C)C)C(=O)N(C)[C@@H](CC(C)C)C(=O)N[C@@H](C)C(=O)N[C@H](CCCCN)C(=O)N(C)[C@@H](CC(C)C)C(=O)N(C)[C@@H](CC(C)C)C(=O)N(C)[C@@H](C(C)C)C(=O)N1C`: the IC50 turned out to be 6.3 µM.

Compound `C/C=C/C[C@@H](C)[C@@H](O)[C@H]1C(=O)N[C@@H](CC)C(=O)N(C)CC(=O)N(C)[C@@H](CC(C)C)C(=O)N[C@@H](C(C)C)C(=O)N(C)[C@@H](CC(C)C)C(=O)N[C@@H](C)C(=O)N[C@H](C)C(=O)N(C)[C@@H](CC(C)C)C(=O)N(C)[C@@H](CC(C)C)C(=O)N(C)[C@@H](C)C(=O)N1C` registered an IC50 of 2.52 µM. `C/C=C/C[C@@H](C)[C@@H](O)[C@H]1C(=O)N[C@@H](CC)C(=O)N(C)CC(=O)N(C)[C@@H](CC(C)C)C(=O)N[C@@H](C(C)C)C(=O)N(C)[C@@H](CC(C)C)C(=O)N[C@@H](C)C(=O)N[C@H](C)C(=O)N[C@@H](CC(C)C)C(=O)N(C)[C@@H](CC(C)C)C(=O)N(C)[C@@H](C(C)C)C(=O)N1C` gave an IC50 of 3 µM. In turn, `C/C=C/C[C@@H](C)[C@@H](O)[C@H]1C(=O)N[C@@H]([C@@H](C)O)C(=O)N(C)CC(=O)N(C)[C@@H](CC(C)C)C(=O)N[C@@H](C(C)C)C(=O)N(C)[C@@H](CC(C)C)C(=O)N[C@@H](C)C(=O)N[C@](O)(C(C)C)C(=O)N(C)[C@@H](CC(C)C)C(=O)N[C@@H](CC(C)C)C(=O)N(C)[C@@H](C(C)C)C(=O)N1C` had an IC50 of 2.5 µM. The same measure, in the same setting: the figure for `C/C=C/C[C@@H](C)[C@@H](O)[C@H]1C(=O)N[C@@H](CCC)C(=O)N(C)CC(=O)N(C)[C@@H](CC(C)C)C(=O)N[C@@H](C(C)C)C(=O)N(C)[C@@H](CC(C)C)C(=O)N[C@@H](C)C(=O)N[C@H](C)C(=O)N[C@@H](CC(C)C)C(=O)N(C)[C@@H](CC(C)C)C(=O)N(C)[C@@H](C(C)C)C(=O)N1C` is greater than 10 µM.

As for `C/C=C/C[C@@H](C)[C@@H](O)[C@H]1C(=O)N[C@@H](C)C(=O)N(C)CC(=O)N(C)[C@@H](CC(C)C)C(=O)N[C@@H](C(C)C)C(=O)N(C)[C@@H](CC(C)C)C(=O)N[C@@H](C)C(=O)N[C@H](C)C(=O)N(C)[C@@H](CC(C)C)C(=O)N[C@@H](CC(C)C)C(=O)N(C)[C@@H](C(C)C)C(=O)N1C`, 2.2 µM corresponded to half-maximal inhibition (IC50). In turn, `C/C=C/C[C@@H](C)[C@@H](O)[C@H]1C(=O)N[C@@H](C(C)C)C(=O)N(C)CC(=O)N(C)[C@@H](CC(C)C)C(=O)N[C@@H](C(C)C)C(=O)N(C)[C@@H](CC(C)C)C(=O)N[C@@H](C)C(=O)N[C@H](C)C(=O)N(C)[C@@H](CC(C)C)C(=O)N[C@@H](CC(C)C)C(=O)N(C)[C@@H](C(C)C)C(=O)N1C` showed an IC50 greater than 3 µM.

Compound `C/C=C/C[C@@H](C)[C@@H](O)[C@H]1C(=O)N[C@@H]([C@@H](C)O)C(=O)N(C)CC(=O)N(C)[C@@H](CC(C)C)C(=O)N[C@@H](CC(C)C)C(=O)N(C)[C@@H](CC(C)C)C(=O)N[C@@H](C)C(=O)N[C@H](C)C(=O)N(C)[C@@H](CC(C)C)C(=O)N[C@@H](CC(C)C)C(=O)N(C)[C@@H](C(C)C)C(=O)N1C` yielded an IC50 of 0.59 µM. Consider `C/C=C/C[C@@H](C)[C@@H](O)[C@H]1C(=O)N[C@@H](CC)C(=O)NCC(=O)N(C)[C@@H](CC(C)C)C(=O)N[C@@H](C(C)C)C(=O)N(C)[C@@H](CC(C)C)C(=O)N[C@@H](C)C(=O)N[C@H](CO)C(=O)N(C)[C@@H](CC(C)C)C(=O)N(C)[C@@H](CC(C)C)C(=O)N(C)[C@@H](C(C)C)C(=O)N1C`, for which the IC50 was greater than 5 µM. `C/C=C/C[C@@H](C)[C@@H](O)[C@H]1C(=O)N[C@@H](CCC)C(=O)N(C)CC(=O)N(C)[C@@H](CC(C)C)C(=O)N[C@@H](C(C)C)C(=O)N[C@@H](CC(C)C)C(=O)N[C@@H](C)C(=O)N[C@H](C)C(=O)N(C)[C@@H](CC(C)C)C(=O)N(C)[C@@H](CC(C)C)C(=O)N(C)[C@@H](C(C)C)C(=O)N1C` came in with a half-inhibitory concentration (IC50) greater than 10 µM. Compound `C/C=C/C[C@@H](C)[C@@H](O)[C@H]1C(=O)N[C@@H]([C@@H](C)O)C(=O)N(C)CC(=O)N[C@@H](CC(C)C)C(=O)N[C@@H](CC(C)C)C(=O)N(C)[C@@H](CC(C)C)C(=O)N[C@@H](C)C(=O)N[C@](O)(C(C)C)C(=O)N(C)[C@@H](CC(C)C)C(=O)N[C@@H](CC(C)C)C(=O)N(C)[C@@H](C(C)C)C(=O)N1C` came in with a half-maximal inhibitory concentration (IC50) of 0.56 µM. The same measure, in the same setting: the figure for `CC/C=C/C[C@@H](C)[C@@H](O)[C@H]1C(=O)N[C@@H](CCC)C(=O)N(C)CC(=O)N(C)[C@@H](CC(C)C)C(=O)N[C@@H](C(C)C)C(=O)N(C)[C@@H](CC(C)C)C(=O)N[C@@H](C)C(=O)N[C@H](C)C(=O)N(C)[C@@H](CC(C)C)C(=O)N(C)[C@@H](CC(C)C)C(=O)N(C)[C@@H](C(C)C)C(=O)N1C` is greater than 10 µM; for `CCC[C@@H]1NC(=O)[C@H](CC(C)C)N(C)C(=O)[C@H](C(C)C)N(C)C(=O)[C@H](CC(C)C)N(C)C(=O)[C@H](CC(C)C)N(C)C(=O)[C@@H](C)NC(=O)[C@H](C)NC(=O)[C@H](CC(C)C)N(C)C(=O)[C@H](C(C)C)NC(=O)[C@H](CC(C)C)N(C)C(=O)CN(C)C1=O` it is greater than 10 µM.

The target of the next assay is T2, fMet-Leu-Phe receptor (Homo sapiens) (UniProt P21462).
T2 sequence (whole entry): T1 sequence (P21462 whole entry)
The assay can be described thus: Inhibitory activity against Human formylpeptide receptor (FPR) of human leukemia HL-60 cells. The format is cell-based. In outline: as §1
As for `C/C=C/C[C@@H](C)[C@@H](O)[C@H]1C(=O)N[C@@H](CC)C(=O)N(C)CC(=O)N(C)[C@H](CC(C)C)C(=O)N[C@H](C(C)C)C(=O)N(C)[C@H](CC(C)C)C(=O)N[C@@H](C)C(=O)N[C@H](C)C(=O)N[C@@H](CC(C)C)C(=O)N(C)[C@@H](CC(C)C)C(=O)N(C)[C@@H](C(C)C)C(=O)N1C`, the IC20 is 0.53 µM. The compound `CC(C)C[C@@H]1C(=O)N[C@@H](C(C)C)C(=O)N(C)[C@H](CC(C)C)C(=O)N[C@@H](C)C(=O)N[C@H](C)C(=O)N(C)[C@@H](CC(C)C)C(=O)N(C)[C@@H](CC(C)C)C(=O)N(C)[C@@H](C(C)C)C(=O)N(C)[C@@H](CC(C)C)C(=O)N[C@@H](C(C)C)C(=O)N(C)CC(=O)N1C` displayed an IC20 of 4.2 µM. `C/C=C/C[C@@H](C)[C@@H](O)[C@H]1C(=O)N[C@@H](CC)C(=O)N(C)CC(=O)N(C)[C@H](CC(C)C)C(=O)N[C@H](C(C)C)C(=O)N(C)[C@H](CC(C)C)C(=O)N[C@@H](C)C(=O)N[C@H](C)C(=O)N(C)[C@@H](CC(C)C)C(=O)N(C)[C@@H](CC(C)C)C(=O)N[C@@H](C(C)C)C(=O)N1C` displayed an IC20 of 3.8 µM.
